Assay outcomes from PubChem BioAssay.
An excerpt weighted towards active compounds, which were near 2.3% of everything screened.
Rpn11 inh: Rpn11 (human) deubiquitinase inhibition; inhibition, % at 20 µM; O00487; 360,000 compounds, 0.59% hits; human 26S proteasome, Ub4-pepOG fluorescence polarization; 20S core pre-blocked with epoxomicin; AID 588493;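 active means inhibition at 20 µM, scaled to each plate's controls, above about 33%, limit read from the data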
MT1-MMP act inh: MT1-MMP (human) activation inhibition | HT1080 RFP-PRO-GFP cells, GFP/RFP ratio fluorescence, overnight; percent of plate control window, DMSO zero | GFP/RFP ratio change, % at 20 µM | 360,000 compounds, 0.061% hits | AID 651647;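 active means GFP/RFP ratio change of at least 30% with cell ATP level not reduced by more than half and red fluorescence within 50% of control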
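Assay system: HT1080 cells carrying an RFP-PRO-GFP reporter | Dosing: Single dose of 20 µM compound, 1% DMSO final | Incubation: Cells overnight before dosing, compound overnight, 37 °C, 5% CO2 | Evaluation: GFP/RFP fluorescence ratio | Control set: DMSO and RFP-L50D-GFP cell wells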
DNMT1 block: blocks human DNA methyltransferase DNMT1. AID 588458. inhibition (reported as % activation of signal), % at 10 µM. DNMT1 molecular beacon, Hinp1I cleavage, fluorescence. 360,000 compounds, 0.83% hits. P26358; in the data active means inhibition above about 50%
SUMO1-SIM PPI: modulators of human SUMO1-mediated protein-protein interactions; P63165; SUMO1 binding to a labelled peptide, TR-FRET, 1 h; inhibition, % at 20 µM; 360,000 compounds, 0.33% hits; AID 602429; in the data active means inhibition above about 37%
SKN-1 block: C. elegans SKN-1 inhibition; 360,000 compounds, 0.49% hits; AID 624304; inhibition, % at 21.8 µM; C. elegans VP596 Pgst-4::GFP/RFP ratio, acrylamide-induced, 24 h;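 active means interference check ratio from 0.5 to 1.5 plus GFP to RFP signal ratio inhibition reaching or exceeding a fixed threshold, cut at about 30% in these data, passing the limit was not always enough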
CSN deneddyl inh: blocks human CSN-mediated cullin deneddylation. Q92905. Purified CSN, SCF-Nedd8-OG deneddylation, fluorescence polarization. inhibition, % at 12.5 µM. 360,000 compounds, 0.38% hits. AID 651999;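 active means pattern-corrected inhibition above about 35%, with an unprinted fluorescence ratio check between 0.5 and 1.5, limit read from the data, passing the limit was not always enough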;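 further: 0% = enzyme with substrate and 100% = substrate without enzyme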
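Assay system: purified human Csn5 enzyme expressed in HEK293T cells; Input: 0.24 nM Csn5 enzyme, final concentration; Reagent: 10 nM SCFSkp2-Nedd8OG; Compound dosing: 12.5 µM single point; Times: reaction 90 min, room temperature; Technique: fluorescence polarization readout.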
Numbers without * were called inactive; / = no result shown.

SMILES	Rpn11 inh	MT1-MMP act inh	DNMT1 block	SUMO1-SIM PPI	SKN-1 block	CSN deneddyl inh
O=C(CSc1nnc2scc(-c3ccccc3)n12)Nc1nsc(-c2ccc(Cl)cc2)n1	23.5	6.8	48.1	7.3	12.9	46.9*
COc1ccc(C2C(C(=O)c3ccccc3)N3c4ccccc4C=CC3C2[N+](=O)[O-])cc1 (stereo unspecified)	/	-110.6	1.4	-22.7	-6.5	36.7*
Cc1ccc(Cl)cc1Nc1nc(-c2sc(NC(=O)c3ccco3)nc2C)cs1	8.6	1.6	-31.8	1.2	29.9	13.7
COc1cc(CNC2CCCC2)cc(Cl)c1OCc1ccc(F)cc1	3.0	2.7	-0.5	-2.6	56.3*	0.1
Cc1ccc(-c2nnn(CC(=O)NCC3CC3)n2)o1	-0.1	0.9	-0.2	1.6	-7.3	0.5
COc1ccc(C(C(=O)c2ccccc2)c2ccccc2)cc1 (stereo unspecified)	/	3.0	/	0.9	3.2	-2.7
O=C(Nc1ccc2nc(-c3cccs3)c(-c3cccs3)nc2c1)N1CCOCC1	46.9*	-23.1	-18.2	-21.9	7.1	7.1
COc1cccc(C(C)(O)c2nc(-c3ccc(N(C)C)cc3)cs2)c1 (stereo unspecified)	0.7	1.0	-4.2	3.8	27.2	2.0
CN(C)C(=O)c1ccc(SC(=S)NCc2ccccc2)cc1	-0.1	-1.5	-1.5	2.5	-3.7	-3.4
Brc1ccc(-c2nnc(-c3ccco3)o2)cc1	2.1	0.6	0.2	-1.0	80.5*	0.4
COc1cc2nc(N3CCNCC3)nc(N)c2cc1OC	38.3	-3.4	-2.0	17.2	-11.7	115.9*
O=C(C[C@@H]1C[C@H]2c3cc(NC(=O)C4CCC4)ccc3O[C@H]2[C@@H](CO)O1)NCc1ccc(-c2ccccc2)cc1	2.3	0.7	3.2	1.8	-2.3	5.2
COCC(=O)N[C@H]1CC[C@@H](CC(=O)OC)O[C@@H]1CO	/	0.2	/	2.3	4.8	4.3
CC(C)(C)n1nnnc1C(CCc1ccccc1)N1CCN(C/C=C/c2ccccc2)CC1 (stereo unspecified)	3.2	-0.5	-9.7	0.1	-0.4	-3.4
CCOc1ccccc1NC(=O)CCc1nnc2ccc(N3CCC(C)CC3)nn12	-2.8	-1.2	98.4*	4.0	14.2	0.8
CCn1c(CSc2n[nH]c(N)n2)nc2cc(C(=O)O)ccc21	-6.9	23.6	2.4	-0.3	37.1*	2.1
CSC1=NC2(CC(c3ccccc3)Oc3cc(O)ccc32)CC(C)(C)N1 (stereo unspecified)	-18.7	-8.8	-2.5	-2.8	42.8*	-1.1
O=C(CSc1nnc(CNC(=O)c2ccccc2F)o1)NCCc1ccccc1	-13.6	1.3	0.3	1.4	15.7	0.6
Cc1ccc2c(c1C)-c1c(ccc(C)c1C)C(=O)C2=O	-4.1	10.2	95.3*	48.8*	16.9	16.5
Cc1cc(Br)cn2c(Cc3cccc(F)c3)c(-c3ccccc3)nc12	23.0	-3.8	-4.2	-5.6	10.1	4.5
Cc1ccc(-c2nnn(CC(=O)NCC3COCCO3)n2)o1 (stereo unspecified)	-0.8	-11.4	-0.9	11.5	41.7*	2.2
CCc1nc2c(OCc3cc(Cl)cc(Cl)c3)cccn2c1N(C)C(=O)c1cccc(OC)c1	5.4	5.4	-8.0	9.2	14.2	1.2
COC(=O)/C=C1\OCc2cccc(C)c21	/	5.8	/	-0.1	19.7	-3.1
CN1/C(=C/C(=O)CSc2ccccc2C(=O)O)C(C)(C)c2ccccc21	11.0	13.3	-0.4	-2.8	35.7*	2.4
CCN(C(=O)CSc1nnc(Nc2ccc(OC)cc2)s1)C1CCS(=O)(=O)C1 (stereo unspecified)	-4.0	-1.4	10.6	48.6*	12.6	-1.8
SMILES	Rpn11 inh	MT1-MMP act inh	DNMT1 block	SUMO1-SIM PPI	SKN-1 block	CSN deneddyl inh
O=[N+]([O-])c1ccccc1N/N=C/c1cccc(O)c1O	-6.5	1.1	43.3	44.6*	0.6	-2.9
Oc1ccc(C=NNC(=S)Nc2ccccc2)nc1	5.3	5.6	-2.4	-15.0	44.6*	-3.5
CCCSC1=N/C(=C\c2ccc([N+](=O)[O-])o2)C(=O)S1	53.4*	-2.1	93.4*	61.8*	8.2	39.1
N#C/C(=C\c1coc2ccc(O)cc2c1=O)C(=O)Nc1nc2ccccc2s1	/	-55.7	84.3*	-19.7	-4.9	-79.1
Cc1cccc(-n2nc3c(c2NC(=O)c2ccco2)CSC3)c1C	27.7	-16.4	86.5*	6.4	6.5	36.4*
O=C(CCN1C(=O)/C(=C/c2ccccc2)SC1=S)NC1CCS(=O)(=O)C1 (stereo unspecified)	2.7	-0.2	2.4	-37.6	0.5	-5.0
COc1ccc(C2=CC3=C(Br)C(=O)C(C)(OC(=O)C4CCCC4)C(=O)C3=CO2)cc1 (stereo unspecified)	11.6	-0.5	8.7	55.6*	11.1	12.4
COc1cc2nc(C3CC3)n(NC(=O)c3ccc(Cl)cc3)c(=O)c2cc1OC	-1.4	0.5	2.1	1.1	36.9*	0.2
Brc1ccc(CSc2nnc(-c3cccnc3)o2)cc1	5.1	-1.6	1.3	1.3	43.3*	-2.5
Brc1ccc(-c2nnc(-c3cccnc3)o2)cc1	-2.7	1.0	-5.8	1.2	48.1*	4.0
COC(=O)c1cccc(Nc2nc(-c3cccnc3)nc3ccccc23)c1	5.0	-7.4	-8.8	46.1*	18.8	1.6
COC(=O)C[C@@H]1CC[C@H](NC(=O)Nc2cccc(F)c2)[C@@H](CO)O1	/	1.4	/	2.4	9.2	2.3
Cc1ccc2c(N)c(C)ccc2c1	-1.9	-6.0	-9.0	-18.3	11.6	-8.4
COc1ccc(-c2cc(=O)c3c(O)c(OC)c(O)cc3o2)cc1	-4.0	8.7	1.5	-2.6	3.6	3.0
Cc1cccc(C)c1NC(=O)C(c1ccccc1OC(F)(F)F)N1CCC(c2ccccc2)CC1 (stereo unspecified)	/	-20.4	/	-1.3	2.2	-3.5
CC1(C(=O)Nc2ccc(Cl)cc2)Cc2c(-c3cccc(C(F)(F)F)c3)ccnc2O1 (stereo unspecified)	4.7	2.5	-16.7	2.4	5.5	2.9
CCOc1ccc(NS(=O)(=O)c2ccc(N)cc2)cc1	4.1	-0.4	-1.7	-2.2	-12.5	0.4
COc1cc(C(CC(=O)N2CCCC2)c2c(OC)cc(OC)c3c(-c4ccccc4)cc(=O)oc23)cc(OC)c1OC (stereo unspecified)	12.3	-8.0	31.2	-12.6	-2.2	22.2
COc1ccc(Nc2cc(NCCCO)c([N+](=O)[O-])c3nonc23)cc1	4.2	5.6	-3.4	-32.7	1.0	-3.1
COc1ccc(/C=N/OCC(=O)N=Nc2c(O)[nH]c3ccc(Br)cc23)cc1	6.9	1.4	79.2*	-9.1	-1.9	1.4
